According to ChEMBL document CHEMBL1153955, “Indolylarylsulfones bearing natural and unnatural amino acids. Discovery of potent inhibitors of HIV-1 non-nucleoside wild type and resistant mutant strains reverse transcriptase and coxsackie B4 virus” (J Med Chem, 2009):

Experiments:
[1] = test system: Human immunodeficiency virus 2; test: Antiviral activity against HIV2 ROD in human CEM cells assessed as protection against virus-induced cytopathicity after 4 days; format: functional, organism-based; settings: Human immunodeficiency virus 2, ROD, CCRF-CEM, 96 h
Summary of the method: (§1)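 CEM cells (~3 × 10⁵ cells/mL) infected with ~100 CCID₅₀ per mL of HIV-1 (IIIB) or HIV-2 (ROD), then seeded into wells containing compound dilutions. After 4 days at 37 °C, syncytium (giant cell) formation was examined microscopically. EC₅₀ = concentration protecting CEM cells from HIV cytopathicity by 50%.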

[2] = test system: Human immunodeficiency virus 1; test: Antiviral activity against HIV1 3B in human CEM cells assessed as protection against virus-induced cytopathicity after 4 days; format: functional, organism-based; settings: Human immunodeficiency virus 1, 3B, CCRF-CEM, 96 h; summary of the method: as §1
[3] = Cytotoxicity against feline CRFK cells by MTS assay; format: cell-based, Felis catus; settings: cat
CCRF-CEM = test: Antiproliferative activity against human CEM cells after 3 days; format: cell-based; settings: 72 h
Summary of the method: (§2)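 Cells seeded at 5 × 10⁴ to 7.5 × 10⁴ cells/200 µL with or without serial compound dilutions; incubated at 37 °C for 2 days (L1210) or 3 days (Molt4/C8, CEM). Cell numbers counted with a Coulter counter. CC₅₀ = concentration reducing proliferation by 50% versus untreated controls, read from plots of cell number (% of control) against concentration. Means of at least two independent experiments.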

Coxsackievirus B4 [4] = test: Antiviral activity against Coxsackievirus B4 in human HeLa cells assessed as protection against virus-induced cytopathicity; format: functional, organism-based; settings: Enterovirus B
Summary of the method: (§3)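 Confluent cell monolayers inoculated with 100 CCID₅₀ virus. After 1-2 h adsorption, residual virus removed and cultures incubated with varying compound concentrations. Cytopathicity scored once it reached completion in untreated infected controls. EC₅₀ = dose reducing virus-induced cytopathogenicity by 50%.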

Feline coronavirus = test: Antiviral activity against Feline coronavirus in feline […] cells assessed as inhibition of virus-induced cytopathicity; format: functional, organism-based; settings: Alphacoronavirus 1
Influenza A virus H3N2 [5] = test: Antiviral activity against influenza H3N2 virus in MDCK cells assessed as reduction of virus-induced cytopathicity by MTS method; format: functional, organism-based
Human alphaherpesvirus 1 [6] = test: Antiviral activity against thymidine kinase deficient and acyclovir resistant HSV1 KOS in human HEL cells assessed as protection against virus-induced cytopathicity; format: functional, organism-based; settings: Human alphaherpesvirus 1, KOS
[7] = molecular target: Human immunodeficiency virus type 1 reverse transcriptase (Human immunodeficiency virus 1, UniProt Q72547, Y181I); test: Inhibition of HIV1 reverse transcriptase p66/p51 Y181I mutant
Summary of the method: (§4)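 Substrate was 0.5 µg poly(rA)/oligo(dT) 10:1 (0.3 µM 3′-OH ends) with 10 µM [³H]dTTP, at 37 °C. Acid-precipitable radioactivity was counted on GF/C filters after TCA washes.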

Coxsackievirus B4 [8] = test: Antiviral activity against Coxsackievirus B4 in african green monkey Vero cells assessed as protection against virus-induced cytopathicity; format: functional, organism-based; settings: Enterovirus B; summary of the method: as §3
[9] = molecular target: Human immunodeficiency virus type 1 reverse transcriptase (Human immunodeficiency virus 1, UniProt Q72547); test: Inhibition of HIV1 reverse transcriptase p66/p51
L1210 = test: Antiproliferative activity against mouse L1210 cells after 2 days; format: cell-based; settings: L1210, 48 h; summary of the method: as §2
Vaccinia virus = test: Antiviral activity against Vaccinia virus Lederle in human HEL cells assessed as protection against virus-induced cytopathicity; format: functional, organism-based; settings: Orthopoxvirus vaccinia
[10] = Antiproliferative activity against human Molt4/C8 cells after 3 days; format: cell-based; settings: MOLT-4, 72 h; summary of the method: as §2
Punta Toro virus = test: Antiviral activity against Punta Toro virus in african green monkey Vero cells assessed as protection against virus-induced cytopathicity; format: functional, organism-based; summary of the method: as §3
[11] = Cytotoxicity against human HeLa cells assessed as drug level causing microscopically detectable alteration of normal cell morphology after 3 days; format: cell-based
Summary of the method: (§5)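 Serial compound dilutions added to confluent HeLa or Vero monolayers. MCC = minimum concentration causing microscopically detectable alteration of cell morphology after 3 days of incubation.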

[12] = test system: Mammalian orthoreovirus 1; test: Antiviral activity against Reovirus 1 in african green monkey Vero cells assessed as protection against virus-induced cytopathicity; format: functional, organism-based; settings: Mammalian orthoreovirus 1, Vero; summary of the method: as §3
[13] = Cytotoxicity against MDCK cells by MTS assay; format: cell-based, Canis lupus familiaris; settings: dog
[14] = test system: Vesicular stomatitis virus; test: Antiviral activity against VSV in human HEL cells assessed as protection against virus-induced cytopathicity; format: functional, organism-based
[15] = molecular target: Human immunodeficiency virus type 1 reverse transcriptase (Human immunodeficiency virus 1, UniProt Q72547, K103N); test: Inhibition of HIV1 reverse transcriptase p66/p51 K103N mutant; summary of the method: as §4
Influenza A virus H3N2 [16] = test: Antiviral activity against influenza H3N2 virus in MDCK cells assessed as reduction of virus-induced cytopathicity by visual cytopathic effect scoring method; format: functional, organism-based
Influenza B virus [17] = test: Antiviral activity against influenza B virus in MDCK cells assessed as reduction of virus-induced cytopathicity by visual cytopathic effect scoring method; format: functional, organism-based
[18] = molecular target: Human immunodeficiency virus type 1 reverse transcriptase (Human immunodeficiency virus 1, UniProt Q72547, L100I); test: Inhibition of HIV1 reverse transcriptase p66/p51 L100I mutant; summary of the method: as §4
[19] = test system: Vesicular stomatitis virus; test: Antiviral activity against VSV in human HeLa cells assessed as protection against virus-induced cytopathicity; format: functional, organism-based
Influenza A virus [20] = test: Antiviral activity against influenza H1N1 virus in MDCK cells assessed as reduction of virus-induced cytopathicity by visual cytopathic effect scoring method; format: functional, organism-based
Human alphaherpesvirus 2 = test: Antiviral activity against HSV2 G in human HEL cells assessed as protection against virus-induced cytopathicity; format: functional, organism-based; settings: Human alphaherpesvirus 2, strain G; summary of the method: as §3
Influenza B virus [21] = test: Antiviral activity against influenza B virus in MDCK cells assessed as reduction of virus-induced cytopathicity by MTS method; format: functional, organism-based
[22] = test system: Respiratory syncytial virus; test: Antiviral activity against RSV Long in human HeLa cells assessed as protection against virus-induced cytopathicity; format: functional, organism-based; summary of the method: as §3
[23] = Cytotoxicity against african green monkey Vero cells assessed as drug level causing microscopically detectable alteration of normal cell morphology after 3 days; format: cell-based; settings: chlorocebus sabaeus; summary of the method: as §5
Human respirovirus 3 = test: Antiviral activity against Parainfluenza virus type 3 in african green monkey Vero cells assessed as protection against virus-induced cytopathicity; format: functional, organism-based; settings: Human respirovirus 3, Vero; summary of the method: as §3
Sindbis virus = test: Antiviral activity against Sindbis virus in african green monkey Vero cells assessed as protection against virus-induced cytopathicity; format: functional, organism-based; summary of the method: as §3
[24] = Cytotoxicity against human HEL cells assessed as drug level causing microscopically detectable alteration of normal cell morphology after 3 days; format: cell-based
Human alphaherpesvirus 1 [25] = test: Antiviral activity against HSV1 KOS in human HEL cells assessed as protection against virus-induced cytopathicity; format: functional, organism-based; settings: Human alphaherpesvirus 1, KOS
[26] = Cytotoxicity against MDCK cells assessed as drug level causing microscopically detectable alteration of normal cell morphology; format: cell-based, Canis lupus familiaris; settings: dog
Felid alphaherpesvirus 1 = test: Antiviral activity against Feline herpesvirus in feline […] cells assessed as inhibition of virus-induced cytopathicity; format: functional, organism-based
Influenza A virus [27] = test: Antiviral activity against influenza H1N1 virus in MDCK cells assessed as reduction of virus-induced cytopathicity by MTS method; format: functional, organism-based; settings: Influenza A virus, H1N1, MDCK

Row | Compound | EC50 [1] [µM] | EC50 [2] [µM] | CC50 [3] [µM] | IC50 (CCRF-CEM) [µM] | EC50 (Coxsackievirus B4 [4]) [µM] | EC50 (Feline coronavirus) [µM] | EC50 (Influenza A virus H3N2 [5]) [µM] | EC50 (Human alphaherpesvirus 1 [6]) [µM] | EC50 (Coxsackievirus B4 [8]) [µM] | IC50 (L1210) [µM] | EC50 (Vaccinia virus) [µM] | IC50 [10] [µM] | EC50 (Punta Toro virus) [µM] | MCC at 72 h [11] [µM] | EC50 [12] [µM] | CC50 [13] [µM] | EC50 [14] [µM] | EC50 (Influenza A virus H3N2 [16]) [µM] | EC50 (Influenza B virus [17]) [µM] | EC50 [19] [µM] | also measured
1 | Cc1cc(C)cc(S(=O)(=O)c2c(C(=O)NC(C)CS(N)(=O)=O)[nH]c3ccc([N+](=O)[O-])cc23)c1 (centres undefined) | > 10 | 0.0042 | 47.6 | 15 | ≥ 20 | > 20 | > 4 | > 20 | ≥ 20 | 20 | > 20 | 11 | > 20 | ≥ 20 | > 20 | 9.8 | > 20 | > 4 | > 4 | ≥ 20 | IC50 ([7]; read-out: IC50): 26.2 µM; IC50 ([9]; read-out: IC50): 0.028 µM; IC50 ([15]; read-out: IC50): 3.28 µM; IC50 ([18]; read-out: IC50): 0.364 µM; EC50 (Influenza A virus [20]): > 4 µM; EC50 (Human alphaherpesvirus 2): > 20 µM; EC50 (Influenza B virus [21]): > 4 µM; EC50 [22]: > 20 µM; MCC at 72 h [23]: ≥ 20 µM; EC50 (Human respirovirus 3): > 20 µM; EC50 (Sindbis virus): > 20 µM; MCC at 72 h [24]: ≥ 20 µM; EC50 (Human alphaherpesvirus 1 [25]): > 20 µM; MCC [26]: 20 µM; EC50 (Felid alphaherpesvirus 1): > 20 µM; EC50 (Influenza A virus [27]): > 4 µM
2 | Cc1cc(C)cc(S(=O)(=O)c2c(C(=O)NCCS(N)(=O)=O)[nH]c3ccc(Cl)c(F)c23)c1 | > 10 | 0.0023 | 34.6 | 31 | 7 | > 20 | > 4 | > 20 | > 20 | 42 | > 20 | 36 | > 20 | 100 | > 20 | 7.4 | > 20 | > 4 | > 4 | > 20 | IC50 [7]: ND(Insoluble); IC50 [9]: ND(Insoluble); IC50 [15]: ND(Insoluble); IC50 [18]: ND(Insoluble); EC50 (Influenza A virus [20]): > 4 µM; EC50 (Human alphaherpesvirus 2): > 20 µM; EC50 (Influenza B virus [21]): > 4 µM; EC50 [22]: 20 µM; MCC at 72 h [23]: 100 µM; EC50 (Human respirovirus 3): > 20 µM; EC50 (Sindbis virus): > 20 µM; MCC at 72 h [24]: 100 µM; EC50 (Human alphaherpesvirus 1 [25]): > 20 µM; MCC [26]: 20 µM; EC50 (Felid alphaherpesvirus 1): > 20 µM; EC50 (Influenza A virus [27]): > 4 µM
3 | Cc1cc(C)cc(S(=O)(=O)c2c(C(=O)NC(C)CS(N)(=O)=O)[nH]c3ccc(Br)cc23)c1 (centres undefined) | > 10 | 0.0023 | 53 | 12 | 3 | > 20 | > 800 | > 4 | 16 | 11 | > 4 | 9.3 | > 20 | 20 | > 20 | 1.9 | > 4 | > 800 | > 800 | > 4 | IC50 ([7]; read-out: IC50): 8.55 µM; IC50 ([9]; read-out: IC50): 0.003 µM; IC50 ([15]; read-out: IC50): 1.33 µM; IC50 ([18]; read-out: IC50): 0.125 µM; EC50 (Influenza A virus [20]): > 800 µM; EC50 (Human alphaherpesvirus 2): > 4 µM; EC50 (Influenza B virus [21]): > 800 µM; EC50 [22]: ≥ 4 µM; MCC at 72 h [23]: ≥ 20 µM; EC50 (Human respirovirus 3): > 20 µM; EC50 (Sindbis virus): > 20 µM; MCC at 72 h [24]: 20 µM; EC50 (Human alphaherpesvirus 1 [25]): > 4 µM; MCC [26]: 4 µM; EC50 (Felid alphaherpesvirus 1): > 20 µM; EC50 (Influenza A virus [27]): > 800 µM
4 | Cc1cc(C)cc(S(=O)(=O)c2c(C(=O)NCCS(N)(=O)=O)[nH]c3ccc([N+](=O)[O-])cc23)c1 | > 10 | 0.0027 | > 100 | 200 | ≥ 20 | > 100 | > 4 | > 4 | > 20 | 408 | > 4 | 244 | > 20 | ≥ 100 | > 20 | 32.7 | > 4 | > 4 | > 4 | ≥ 100 | IC50 ([7]; read-out: IC50): > 40 µM; IC50 ([9]; read-out: IC50): 0.061 µM; IC50 ([15]; read-out: IC50): 0.787 µM; IC50 ([18]; read-out: IC50): 0.388 µM; EC50 (Influenza A virus [20]): > 4 µM; EC50 (Human alphaherpesvirus 2): > 4 µM; EC50 (Influenza B virus [21]): > 4 µM; EC50 [22]: 20 µM; MCC at 72 h [23]: 100 µM; EC50 (Human respirovirus 3): > 20 µM; EC50 (Sindbis virus): > 20 µM; MCC at 72 h [24]: 20 µM; EC50 (Human alphaherpesvirus 1 [25]): > 4 µM; MCC [26]: 20 µM; EC50 (Felid alphaherpesvirus 1): > 100 µM; EC50 (Influenza A virus [27]): > 4 µM
